Measurements taken from ChEMBL document CHEMBL1909525, “Synthesis and anticonvulsant activity of novel 2,6-diketopiperazine derivatives. Part 1: perhydropyrrole[1,2-a]pyrazines” (Eur J Med Chem, 2011).
Activity calls are given as the source filed them. The calls are words filed in the database; no cut-off is given here.

Tests used:
Rattus norvegicus [1] = assay: Anticonvulsant activity in po dosed albino Sprague-Dawley rat assessed as protection against subcutaneous metrazol-induced seizure after 0.25 hrs; type: functional
Summary of the method: (§1)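 Rats dosed orally, compound in 0.5% methylcellulose. MES at 150 mA, 60 Hz, 0.2 s; scMET with pentylenetetrazole 70 mg/kg s.c. plus 30 min observation; rotorod for toxicity.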

Mus musculus [2] = assay: Anticonvulsant activity in ip dosed albino Carworth Farms No.1 mouse assessed as time needs to show peak effect for electric-current for 3 secs-induced seizure after 0.25 hrs by 6Hz minimal clonic seizure test; type: functional
Mus musculus [3] = assay: Anticonvulsant activity in ip dosed albino Carworth Farms No.1 mouse assessed as time needs to show peak effect for protection against maximal electroshock-induced seizure; type: functional
Rattus norvegicus [4] = assay: Anticonvulsant activity in po dosed albino Sprague-Dawley rat assessed as time needs to show peak effect for protection against maximal electroshock-induced seizure after 0.25 hrs; type: functional; summary of the method: as §1
Mus musculus [5] = assay: Anticonvulsant activity in ip dosed albino Carworth Farms No.1 mouse assessed as protection against electric-current for 3 secs-induced seizure after 0.25 hrs by 6Hz minimal clonic seizure test; type: functional; details: albino Carworth Farms No.1, ip
Mus musculus [6] = assay: Anticonvulsant activity in ip dosed albino Carworth Farms No.1 mouse assessed as protection against maximal electroshock-induced seizure after 0.25 hrs; type: functional; details: albino Carworth Farms No.1, ip
Summary of the method: (§2)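 Mouse quantification at the time of peak effect, compound given i.p. in 0.5% methylcellulose. Groups of at least eight mice received varied doses until at least two points fell between 100 and 0% response. ED50 (MES, scMET) and TD50 (rotorod) with 95% CI by probit analysis (Finney). PI = TD50/ED50 MES.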

[7] = Neurotoxicity in po dosed albino Sprague-Dawley rat assessed as motor impairment after 0.25 hrs by rotarod test; type: toxicity, organism-based; details: in vivo; summary of the method: as §1
Mus musculus [8] = assay: Anticonvulsant activity in ip dosed albino Carworth Farms No.1 mouse assessed as protection against subcutaneous metrazol-induced seizure after 0.25 hrs; type: functional; details: albino Carworth Farms No.1, 0.25 h; summary of the method: as §2
Mus musculus [9] = assay: Anticonvulsant activity in albino Carworth Farms No.1 mouse assessed as protection against maximal electroshock-induced seizure at 300 mg/kg, ip after 4 hrs; type: functional, organism-based; set-up: dose 300 mg/kg
Summary of the method: (§3)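 Mouse MES test with compound given i.p. (30, 100 or 300 mg/kg) in 0.5% methylcellulose; tested at 0.5 and 4 h. Corneal stimulus of 50 mA at 60 Hz for 0.2 s, electrodes primed with 0.5% butacaine in 0.9% NaCl. Protection is abolition of hindlimb tonic extension; scored as protected/tested.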

Mus musculus [10] = assay: Anticonvulsant activity in albino Carworth Farms No.1 mouse assessed as protection against subcutaneous metrazol-induced seizure at 300 mg/kg, ip after 4 hrs; type: functional, organism-based; set-up: dose 300 mg/kg
Summary of the method: (§4)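 Mouse scMET test. Compound given i.p. (30, 100 or 300 mg/kg) in 0.5% methylcellulose. Pentylenetetrazole 85 mg/kg (CD97) given s.c. at 0.5 or 4 h, then mice observed for 30 min. Protection is absence of clonic spasms; scored as protected/tested.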

Mus musculus [11] = assay: Neurotoxicity in albino Carworth Farms No.1 mouse assessed as motor impairment at 30 mg/kg, ip after 4 hrs by rotarod test; type: toxicity, organism-based; set-up: dose 30 mg/kg, route intraperitoneal; details: in vivo
Summary of the method: (§5)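 Rotorod neurotoxicity in mice at 6 r.p.m. Compound given i.p. (30, 100, 300 mg/kg) in 0.5% methylcellulose; tested at 30 min and 4 h. Impairment is inability to keep equilibrium on the rod for a given time; scored as impaired/tested.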

Mus musculus [12] = assay: Anticonvulsant activity in albino Carworth Farms No.1 mouse assessed as protection against subcutaneous metrazol-induced seizure at 30 mg/kg, ip after 4 hrs; type: functional, organism-based; set-up: dose 30 mg/kg; summary of the method: as §4
Mus musculus [13] = assay: Neurotoxicity in albino Carworth Farms No.1 mouse assessed as motor impairment at 300 mg/kg, ip after 0.5 hrs by rotarod test; type: toxicity, organism-based; set-up: dose 300 mg/kg, route intraperitoneal; details: in vivo; summary of the method: as §5
Mus musculus [14] = assay: Neurotoxicity in albino Carworth Farms No.1 mouse assessed as motor impairment at 100 mg/kg, ip after 0.5 hrs by rotarod test; type: toxicity, organism-based; set-up: dose 100 mg/kg, route intraperitoneal; details: in vivo; summary of the method: as §5
Mus musculus [15] = assay: Neurotoxicity in albino Carworth Farms No.1 mouse assessed as motor impairment at 300 mg/kg, ip after 4 hrs by rotarod test; type: toxicity, organism-based; set-up: dose 300 mg/kg, route intraperitoneal; details: in vivo; summary of the method: as §5
Mus musculus [16] = assay: Anticonvulsant activity in albino Carworth Farms No.1 mouse assessed as protection against subcutaneous metrazol-induced seizure at 100 mg/kg, ip after 4 hrs; type: functional, organism-based; set-up: dose 100 mg/kg; summary of the method: as §4
Mus musculus [17] = assay: Anticonvulsant activity in albino Carworth Farms No.1 mouse assessed as protection against subcutaneous metrazol-induced seizure at 30 mg/kg, ip after 0.5 hrs; type: functional, organism-based; set-up: dose 30 mg/kg; summary of the method: as §4
Mus musculus [18] = assay: Anticonvulsant activity in albino Carworth Farms No.1 mouse assessed as protection against maximal electroshock-induced seizure at 300 mg/kg, ip after 0.5 hrs; type: functional, organism-based; set-up: dose 300 mg/kg; summary of the method: as §3
Mus musculus [19] = assay: Neurotoxicity in albino Carworth Farms No.1 mouse assessed as motor impairment at 30 mg/kg, ip after 0.5 hrs by rotarod test; type: toxicity, organism-based; set-up: dose 30 mg/kg, route intraperitoneal; details: in vivo; summary of the method: as §5
Mus musculus [20] = assay: Anticonvulsant activity in albino Carworth Farms No.1 mouse assessed as protection against subcutaneous metrazol-induced seizure at 100 mg/kg, ip after 0.5 hrs; type: functional, organism-based; set-up: dose 100 mg/kg; summary of the method: as §4
Mus musculus [21] = assay: Anticonvulsant activity in albino Carworth Farms No.1 mouse assessed as protection against maximal electroshock-induced seizure at 100 mg/kg, ip after 4 hrs; type: functional, organism-based; set-up: dose 100 mg/kg; summary of the method: as §3
Mus musculus [22] = assay: Anticonvulsant activity in albino Carworth Farms No.1 mouse assessed as protection against maximal electroshock-induced seizure at 30 mg/kg, ip after 0.5 hrs; type: functional, organism-based; set-up: dose 30 mg/kg; summary of the method: as §3
Mus musculus [23] = assay: Anticonvulsant activity in albino Carworth Farms No.1 mouse assessed as protection against maximal electroshock-induced seizure at 100 mg/kg, ip after 0.5 hrs; type: functional, organism-based; set-up: dose 100 mg/kg; summary of the method: as §3
Mus musculus [24] = assay: Anticonvulsant activity in albino Carworth Farms No.1 mouse assessed as protection against subcutaneous metrazol-induced seizure at 300 mg/kg, ip after 0.5 hrs; type: functional, organism-based; set-up: dose 300 mg/kg; summary of the method: as §4
Mus musculus [25] = assay: Anticonvulsant activity in albino Carworth Farms No.1 mouse assessed as protection against maximal electroshock-induced seizure at 30 mg/kg, ip after 4 hrs; type: functional, organism-based; set-up: dose 30 mg/kg; summary of the method: as §3
Mus musculus [26] = assay: Anticonvulsant activity in albino Carworth Farms No.1 mouse assessed as protection against electric-current for 3 secs-induced seizure at 100 mg/kg, ip after 0.5 hrs by 6Hz minimal clonic seizure test; type: functional
Summary of the method: (§6)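 6 Hz psychomotor seizure test in mice. Compound given i.p. as a suspension in 0.5% methylcellulose. Corneal stimulation at 32 mA, 0.2-ms monopolar rectangular pulses at 6 Hz for 3 s, from a constant-current device. Tests run 0.25–4 h after dosing. A mouse counted as protected if it resumed normal exploratory behaviour within 10 s; scored as protected/tested.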

[27] = Neurotoxicity in ip dosed albino Carworth Farms No.1 mouse assessed as motor impairment after 0.25 hrs by rotarod test; type: toxicity, organism-based; details: Carworth Farms No.1 (albino), in vivo
Summary of the method: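 Mouse quantification at the time of peak effect, compound given i.p. in 0.5% methylcellulose. Groups of at least eight mice received varied doses until at least two points fell between 100 and 0% response. PI = TD50/ED50 MES.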

Mus musculus [28] = assay: Neurotoxicity in albino Carworth Farms No.1 mouse assessed as motor impairment at 100 mg/kg, ip after 2 hrs by rotarod test; type: toxicity, organism-based; set-up: dose 100 mg/kg, route intraperitoneal; details: in vivo
Summary of the method: (§7)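 Rotorod neurotoxicity in mice (18–25 g) following i.p. dosing of a suspension in 0.5% methylcellulose in water, tested at intervals between 0.25 and 4 h. Impairment was scored as failure to keep equilibrium on a 6 r.p.m. rod, reported as number impaired/number tested.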

Mus musculus [29] = assay: Neurotoxicity in albino Carworth Farms No.1 mouse assessed as motor impairment at 100 mg/kg, ip after 0.25 hrs by rotarod test; type: toxicity, organism-based; set-up: dose 100 mg/kg, route intraperitoneal; details: in vivo; summary of the method: as §7
Mus musculus [30] = assay: Anticonvulsant activity in albino Carworth Farms No.1 mouse assessed as protection against electric-current for 3 secs-induced seizure at 100 mg/kg, ip after 1 hr by 6Hz minimal clonic seizure test; type: functional, organism-based; set-up: dose 100 mg/kg; summary of the method: as §6
Mus musculus [31] = assay: Neurotoxicity in albino Carworth Farms No.1 mouse assessed as motor impairment at 100 mg/kg, ip after 4 hrs by rotarod test; type: toxicity, organism-based; set-up: dose 100 mg/kg, route intraperitoneal; details: in vivo; summary of the method: as §5
Mus musculus [32] = assay: Anticonvulsant activity in albino Carworth Farms No.1 mouse assessed as protection against electric-current for 3 secs-induced seizure at 100 mg/kg, ip after 4 hrs by 6Hz minimal clonic seizure test; type: functional, organism-based; set-up: dose 100 mg/kg; summary of the method: as §6
Mus musculus [33] = assay: Anticonvulsant activity in albino Carworth Farms No.1 mouse assessed as protection against electric-current for 3 secs-induced seizure at 100 mg/kg, ip after 0.25 hrs by 6Hz minimal clonic seizure test; type: functional, organism-based; set-up: dose 100 mg/kg; summary of the method: as §6
Mus musculus [34] = assay: Neurotoxicity in albino Carworth Farms No.1 mouse assessed as motor impairment at 100 mg/kg, ip after 1 hr by rotarod test; type: toxicity, organism-based; set-up: dose 100 mg/kg, route intraperitoneal; details: in vivo; summary of the method: as §7
Mus musculus [35] = assay: Anticonvulsant activity in albino Carworth Farms No.1 mouse assessed as protection against electric-current for 3 secs-induced seizure at 100 mg/kg, ip after 2 hrs by 6Hz minimal clonic seizure test; type: functional, organism-based; set-up: dose 100 mg/kg; summary of the method: as §6

Compound	Time (Mus musculus [2]) [h]	Activity (Mus musculus [9])	Activity (Mus musculus [10])	Activity (Mus musculus [11])	Activity (Mus musculus [12])	Activity (Mus musculus [13])	Activity (Mus musculus [14])	Activity (Mus musculus [15])	Activity (Mus musculus [16])	Activity (Mus musculus [17])	Activity (Mus musculus [18])	Activity (Mus musculus [19])	Activity (Mus musculus [20])	Activity (Mus musculus [21])	Activity (Mus musculus [22])	Activity (Mus musculus [23])	Activity (Mus musculus [24])	Activity (Mus musculus [25])	other results
CCC1(c2ccccc2)C(=O)NC(=O)NC1=O [PHENOBARBITAL]	0.5	–	–	–	–	–	–	–	–	–	–	–	–	–	–	–	–	–	ED50 (Rattus norvegicus [1]): 11.6 mg/kg; Time (Mus musculus [3]): 1 h; Time (Rattus norvegicus [4]): 5 h; ED50 (Mus musculus [5]): 14.8 mg/kg; ED50 (Mus musculus [6]): 21.8 mg/kg; TD50 at 0.25 h [7]: 61.1 mg/kg; ED50 (Mus musculus [8]): 13.2 mg/kg
O=C1CN2CCC[C@H]2C(=O)N1	–	inactive	inactive	Non-toxic	inactive	Non-toxic	Non-toxic	Non-toxic	inactive	inactive	inactive	Non-toxic	inactive	inactive	inactive	inactive	inactive	inactive	–
COC(=O)[C@@H](c1ccccc1)N1CCC[C@H]1C(N)=O	–	–	–	–	–	Toxic	–	–	–	–	–	–	–	–	–	–	–	–	Activity (Mus musculus [26]): Active
CC[C@@H](C(N)=O)N1CCCC1=O	1	–	–	–	–	–	–	–	–	–	–	–	–	–	–	–	–	–	TD50 at 0.25 h [27]: > 500 mg/kg
O=C1[C@@H]2CCCN2[C@H](c2ccccc2)C(=O)N1Cc1ccccc1	–	inactive	inactive	Non-toxic	inactive	Non-toxic	Non-toxic	Non-toxic	inactive	inactive	inactive	Non-toxic	inactive	inactive	inactive	inactive	inactive	inactive	–
O=C1[C@@H]2CCCN2[C@H](c2ccccc2)C(=O)N1CCc1ccccc1	–	inactive	inactive	Non-toxic	inactive	Non-toxic	Non-toxic	Non-toxic	inactive	inactive	inactive	Non-toxic	inactive	inactive	inactive	inactive	inactive	inactive	Activity (Mus musculus [28]): Non-toxic; Activity (Mus musculus [29]): Non-toxic; Activity (Mus musculus [30]): inactive; Activity (Mus musculus [31]): Non-toxic; Activity (Mus musculus [32]): inactive; Activity (Mus musculus [33]): inactive; Activity (Mus musculus [34]): Non-toxic; Activity (Mus musculus [35]): inactive
